ChEMBL document CHEMBL4715754, “Slowing down fat digestion and absorption by an oxadiazolone inhibitor targeting selectively gastric lipolysis” (2016)

Legend:
[1] = biological target: T1, Pancreatic lipase-related protein 2 (Cavia porcellus) (UniProt P81139); assay: Inhibition of recombinant guinea pig PL-RP2 expressed in Aspergillus oryzae preincubated for 1 hr at 25 degreeC
T1 sequence (whole entry): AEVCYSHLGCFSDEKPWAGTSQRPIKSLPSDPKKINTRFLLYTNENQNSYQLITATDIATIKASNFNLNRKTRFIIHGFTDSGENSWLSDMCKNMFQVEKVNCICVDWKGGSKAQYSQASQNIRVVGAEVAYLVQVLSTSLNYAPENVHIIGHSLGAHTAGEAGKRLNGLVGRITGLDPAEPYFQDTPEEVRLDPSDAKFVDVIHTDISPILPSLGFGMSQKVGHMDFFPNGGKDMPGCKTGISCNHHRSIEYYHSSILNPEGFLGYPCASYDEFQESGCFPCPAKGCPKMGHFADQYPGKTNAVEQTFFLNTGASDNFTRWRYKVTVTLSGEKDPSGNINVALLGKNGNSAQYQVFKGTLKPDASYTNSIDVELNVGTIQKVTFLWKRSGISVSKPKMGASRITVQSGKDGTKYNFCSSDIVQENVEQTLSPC

[2] = biological target: T2, Pancreatic triacylglycerol lipase (Homo sapiens) (UniProt P16233); assay: Inhibition of human pancreatic lipase at 400:1 molar excess compound concentration preincubated for 30 mins at 25 degreeC relative to control
T2 sequence (whole entry): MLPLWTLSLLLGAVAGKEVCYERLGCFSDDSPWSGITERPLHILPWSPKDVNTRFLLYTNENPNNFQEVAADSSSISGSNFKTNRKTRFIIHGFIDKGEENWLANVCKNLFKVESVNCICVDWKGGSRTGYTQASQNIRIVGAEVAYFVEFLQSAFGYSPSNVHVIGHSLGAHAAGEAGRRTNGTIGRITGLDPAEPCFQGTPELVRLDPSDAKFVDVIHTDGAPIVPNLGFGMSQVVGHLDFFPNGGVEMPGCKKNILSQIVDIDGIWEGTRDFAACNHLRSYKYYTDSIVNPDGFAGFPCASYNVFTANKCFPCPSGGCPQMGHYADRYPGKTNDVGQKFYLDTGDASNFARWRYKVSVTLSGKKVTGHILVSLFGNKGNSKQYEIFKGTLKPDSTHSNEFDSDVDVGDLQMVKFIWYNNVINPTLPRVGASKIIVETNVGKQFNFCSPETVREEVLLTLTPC
Outline: (§1)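 Pancreatic lipase from human pancreatic juice (54 µg/mL HPL stock) or porcine pancreatic extract (32 µg/mL PPL stock) was held in 10 mM MES pH 7.0, 150 mM NaCl. It was pre-incubated with inhibitor from DMSO stock for 30 min at 25 °C with 4 mM NaTDC at varied molar excess. Residual activity was read by pH-stat on tributyrin at 37 °C, pH 8.0, with 2 mM CaCl₂ and 4 mM NaTDC. x_I50 was taken from residual activity; DMSO-only controls were run.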

[3] = biological target: T2, Pancreatic triacylglycerol lipase (Homo sapiens); assay: Inhibition of human pancreatic lipase preincubated for 30 mins at 25 degreeC; outline: as §1
[4] = biological target: T3, Gastric triacylglycerol lipase (Canis lupus familiaris) (UniProt P80035); assay: Inhibition of recombinant dog gastric lipase preincubated for 1 hr at 25 degreeC
T3 sequence (whole entry): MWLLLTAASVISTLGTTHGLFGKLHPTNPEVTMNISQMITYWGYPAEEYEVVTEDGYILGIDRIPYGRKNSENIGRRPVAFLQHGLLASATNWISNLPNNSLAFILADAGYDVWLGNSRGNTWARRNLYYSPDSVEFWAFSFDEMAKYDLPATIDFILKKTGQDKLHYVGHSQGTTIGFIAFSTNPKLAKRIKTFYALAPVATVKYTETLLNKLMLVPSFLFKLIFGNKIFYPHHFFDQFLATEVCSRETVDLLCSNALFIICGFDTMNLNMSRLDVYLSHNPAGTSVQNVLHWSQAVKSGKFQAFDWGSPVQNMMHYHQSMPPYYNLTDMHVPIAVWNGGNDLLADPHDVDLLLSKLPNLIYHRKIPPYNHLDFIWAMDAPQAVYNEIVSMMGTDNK

[5] = biological target: T4, Gastric triacylglycerol lipase (Rattus norvegicus) (UniProt P04634); assay: Inhibition of rat lingual lipase preincubated for 1 hr at 25 degreeC
T4 sequence (whole entry): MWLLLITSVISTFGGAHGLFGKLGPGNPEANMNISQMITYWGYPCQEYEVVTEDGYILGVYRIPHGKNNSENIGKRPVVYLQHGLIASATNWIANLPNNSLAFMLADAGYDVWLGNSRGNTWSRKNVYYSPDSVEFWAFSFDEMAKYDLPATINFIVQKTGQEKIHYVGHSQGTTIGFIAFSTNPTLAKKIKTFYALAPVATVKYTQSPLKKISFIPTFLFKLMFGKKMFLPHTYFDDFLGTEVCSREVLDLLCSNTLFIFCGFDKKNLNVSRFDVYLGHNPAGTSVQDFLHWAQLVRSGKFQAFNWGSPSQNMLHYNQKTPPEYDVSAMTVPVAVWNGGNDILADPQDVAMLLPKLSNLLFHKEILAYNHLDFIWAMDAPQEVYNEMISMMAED
Outline: (§2)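 Enzyme pre-incubated with inhibitor (DMSO stock) at fixed molar excess for 1 h at 25 °C without substrate: hCEH x_I=4 (1 mM NaTDC assay), RLL and DGL x_I=20 with 4 mM NaTDC, GPLRP2 x_I=2 with 2 mM NaTDC. Residual activity sampled at intervals by pH-stat on tributyrin emulsion at 37 °C; t1/2 taken at 50% residual activity. DMSO-only controls; at least triplicate.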

[6] = biological target: T1, Pancreatic lipase-related protein 2 (Cavia porcellus); assay: Inhibition of recombinant guinea pig PL-RP2 expressed in Aspergillus oryzae assessed as residual activity by measuring half-inactivation time at 2:1 molar excess compound concentration preincubated for 1 hr at 25 degreeC; outline: as §2
[7] = biological target: T4, Gastric triacylglycerol lipase (Rattus norvegicus); assay: Inhibition of rat lingual lipase assessed as residual activity by measuring half-inactivation time at 20:1 molar excess compound concentration preincubated for 1 hr at 25 degreeC; outline: as §2
Rattus norvegicus = assay: Inhibition of lipolysis in mesenteric lymph duct-cannulated Wistar rat model assessed as decrease in intestinal lipid absorption at 5.3 mg/kg supplemented with olive oil emulsion and measured after 6 hrs relative to control; assay type: functional; set-up: scale not given: the % may be the effect or the level left
Outline: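 Male Wistar rats (8 weeks, 300-350 g), fat-free diet 24 h, mesenteric lymph duct cannulated under ketamine/xylazine. Given 0.8 mL olive oil emulsion (530 mg fatty acids) premixed with inhibitor at 5.3 mg/kg by mouth, then 0.5 mL water. Lymph collected over 24 h; total fatty acids by GC-FID of methyl esters. 7 rats per group; one-way ANOVA with Fisher's test.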

Work on `O=c1oc(OCCOCc2ccccc2)nn1-c1cccc(Oc2ccccc2)c1` yielded an XI50 [1] of 0.64 molar excess, an inhibition [2] of 19.3% and an XI50 [3] greater than 400 molar excess. The XI50 [4] was 0.5 molar excess, the XI50 [5] was 1.43 molar excess and the T1/2 [6] was 31.2 s. It also gave a T1/2 [7] of 297 s and an Activity (Rattus norvegicus) of -9.1%.
For `CCCCCCCCCCC[C@@H](C[C@@H]1OC(=O)[C@H]1CCCCCC)OC(=O)[C@@H](CC(C)C)NC=O`, the XI50 [1] was 0.53 molar excess, the inhibition [2] was 91.5% and the XI50 [3] was 11.1 molar excess. It also gave an XI50 [4] of 5.6 molar excess, an XI50 [5] of 0.7 molar excess and a T1/2 [6] of 24 s. For the same compound, the T1/2 [7] was 23.4 s and the Activity (Rattus norvegicus) was -37.4%.
